Measured values taken from ChEMBL document CHEMBL1138322 (J Med Chem, 2007).
The source made the active and inactive calls. The calls are words filed in the database; no cut-off is given here.

Experiments:
Mus musculus [1] = assay: Reduction of plasma free fatty acid levels in po dosed mouse after 15 mins; type: functional, organism-based; settings: for ED50: po
In short: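 Mice dosed orally. Plasma free fatty acids and plasma compound level both measured at 15 min post-dosing.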

[2] = Plasma concentration in mouse at 3 mg/kg, ip after 5 mins
Mus musculus [3] = assay: Drug level in mouse at 10 mg/kg, po; settings: read-out: Activity, in vivo
[4] = Clearance in mouse at 1 mg/kg, iv or 2 mg/kg, po; type: ADME, organism-based; settings: in vivo
In short: (§1)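 Mouse PK. Intravenous dose 1 mg/kg and oral dose 2 mg/kg, both given in DMSO/PEG400/water (5:40:55 v:v:v).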

Cytochrome P450 2C8 = molecular target: T1, Cytochrome P450 2C8 (Homo sapiens, UniProt P10632); assay: Inhibition of CYP2C8 in human liver microsomes; type: ADME, Microsome
T1 sequence (P10632 whole entry): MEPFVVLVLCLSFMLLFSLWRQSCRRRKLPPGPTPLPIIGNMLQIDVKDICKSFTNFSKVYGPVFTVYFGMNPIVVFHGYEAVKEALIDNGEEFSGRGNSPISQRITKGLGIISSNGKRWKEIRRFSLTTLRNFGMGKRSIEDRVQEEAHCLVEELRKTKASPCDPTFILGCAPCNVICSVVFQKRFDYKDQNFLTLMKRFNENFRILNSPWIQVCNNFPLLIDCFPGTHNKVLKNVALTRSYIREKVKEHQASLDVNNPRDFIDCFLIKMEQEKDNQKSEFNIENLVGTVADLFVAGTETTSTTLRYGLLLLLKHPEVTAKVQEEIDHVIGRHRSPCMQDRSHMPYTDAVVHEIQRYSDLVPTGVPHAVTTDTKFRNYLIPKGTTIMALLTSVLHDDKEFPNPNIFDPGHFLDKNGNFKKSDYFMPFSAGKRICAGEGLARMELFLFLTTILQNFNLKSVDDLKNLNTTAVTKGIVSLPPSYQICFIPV
In short: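 Human liver microsome CYP2C8 inhibition with taxol as substrate and montelukast as positive control; IC50 reported.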

[5] = Oral bioavailability in mouse at 2 mg/kg, po; type: ADME, organism-based; settings: in vivo; in short: as §1
[6] = Volume of distribution at steady state in mouse at 1 mg/kg, iv or 2 mg/kg, po; type: ADME, organism-based; settings: in vivo, read-out: Vdss; in short: as §1
Cytochrome P450 2C9 = Cytochrome P450 2C9 (Homo sapiens, UniProt P11712); assay: Inhibition of CYP2C9 in human liver microsomes; type: ADME, Microsome
[7] = Cmax in mouse at 1 mg/kg, iv or 2 mg/kg, po; type: ADME, organism-based; settings: in vivo; in short: as §1
[8] = Half life in mouse at 1 mg/kg, iv or 2 mg/kg, po; type: ADME, organism-based; settings: in vivo; in short: as §1
Adipocyte = assay: Inhibition of lipolysis in human adipocytes; type: functional, cell-based
In short: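 Inhibition of lipolysis in human adipocytes, read as reduction of free fatty acid release.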

[9] = Plasma concentration in mouse at 100 mg/kg, ip after 15 mins; type: ADME, organism-based; parameters: dose 100 mg/kg, route intraperitoneal
In short: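 After an i.p. dose in the mouse ear vasodilation study, plasma compound level measured at 15 min post-dose.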

Mus musculus [10] = assay: Vasodilation effect in mouse ear at 100 mg/kg, ip; type: functional, organism-based; parameters: dose 100 mg/kg
In short: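 Flushing model in mice. Compound given i.p. in 5% DMSO/40% PEG400/55% water. Vasodilation read as the change in ear blood perfusion by laser Doppler flowmetry.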

[11] = molecular target: T2, Hydroxycarboxylic acid receptor 2 (Mus musculus, UniProt Q9EP66); assay: Displacement of [3H]niacin from mouse GPR109A
[12] = Therapeutic index, ratio of vasodilating effect to IC50 for FFA reduction in mouse; type: organism-based; settings: in vivo
In short: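 Mouse ear vasodilation (flushing) measured as the change in blood perfusion by laser Doppler flowmetry after i.p. dosing in 5% DMSO/40% PEG400/55% water, with plasma drug level taken post-dose. Plasma FFA reduction was measured after p.o. dosing, with compound and FFA plasma levels at 15 min. TI = minimum plasma level inducing flushing ÷ in vivo IC50 for FFA reduction.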

[13] = molecular target: T2, Hydroxycarboxylic acid receptor 2; assay: Agonist activity at mouse GPR109A by [35S]GTP-gamma-S binding assay; type: functional

Sequence of Cytochrome P450 2C9 (P11712 whole entry): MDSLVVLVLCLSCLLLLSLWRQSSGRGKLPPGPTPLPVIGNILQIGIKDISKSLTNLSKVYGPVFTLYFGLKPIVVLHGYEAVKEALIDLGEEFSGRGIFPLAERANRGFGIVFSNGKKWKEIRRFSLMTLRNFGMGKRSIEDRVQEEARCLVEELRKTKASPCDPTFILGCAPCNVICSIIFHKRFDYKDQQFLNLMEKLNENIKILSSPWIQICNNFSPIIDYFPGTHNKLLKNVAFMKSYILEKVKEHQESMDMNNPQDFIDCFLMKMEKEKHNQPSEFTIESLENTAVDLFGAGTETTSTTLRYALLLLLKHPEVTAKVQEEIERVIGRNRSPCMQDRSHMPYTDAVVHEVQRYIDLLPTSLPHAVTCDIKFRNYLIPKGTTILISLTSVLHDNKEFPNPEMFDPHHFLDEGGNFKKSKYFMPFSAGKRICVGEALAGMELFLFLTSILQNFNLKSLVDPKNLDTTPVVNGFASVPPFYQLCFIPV
T2 sequence (Q9EP66 whole entry): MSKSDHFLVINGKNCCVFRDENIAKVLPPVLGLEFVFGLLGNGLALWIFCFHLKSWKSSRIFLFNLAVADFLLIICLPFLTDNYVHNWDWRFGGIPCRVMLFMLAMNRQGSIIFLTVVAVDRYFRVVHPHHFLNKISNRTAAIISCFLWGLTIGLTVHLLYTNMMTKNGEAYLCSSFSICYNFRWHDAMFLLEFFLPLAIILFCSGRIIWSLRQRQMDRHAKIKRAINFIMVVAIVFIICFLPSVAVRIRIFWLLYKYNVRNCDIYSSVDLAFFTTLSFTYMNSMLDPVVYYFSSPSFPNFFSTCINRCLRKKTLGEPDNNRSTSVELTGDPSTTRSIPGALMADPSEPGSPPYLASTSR

For O=C(O)c1cccnc1 [NIACIN], which ED50 (Mus musculus [1]) is on record?
The ED50 was 8 mg/kg.

And the concentration at 5 min [2]?
The concentration at 5 min was 18000 nM.

And the concentration (Mus musculus [3])?
The concentration was 20000 nM.

For O=C(CCc1ccc(-c2ccc(O)cc2Cl)cc1)Nc1ccccc1C(=O)O, which clearance [4] is on record?
The clearance was 18 mL/min/kg.

What about the IC50 (Cytochrome P450 2C8) of the same molecule?
Its IC50 is < 0.4 µM.

And the bioavailability [5]?
The bioavailability was 5%.

And the Vd [6]?
The Vd was 0.35 L/kg.

What about the IC50 (Cytochrome P450 2C9) of the same molecule?
Its IC50 is < 0.4 µM.

And the Cmax [7]?
Its Cmax is 960 nM.

What about the half-life [8] of the same molecule?
The half-life was 2 h.

For O=C(CCc1nc(-c2ccc(O)cn2)no1)Nc1ccccc1C(=O)O, which IC50 (Cytochrome P450 2C8) is on record?
The IC50 was > 100 µM.

What about the IC50 (Adipocyte) of the same molecule?
The IC50 was 0.005 µM.

What about the IC50 (Cytochrome P450 2C9) of the same molecule?
The IC50 was > 100 µM.

With O=C(CCc1ccc(-c2ccc(O)cn2)cc1)Nc1ccccc1C(=O)O as the molecule, how does the clearance [4] read?
The clearance was 0.38 mL/min/kg.

What about the IC50 (Cytochrome P450 2C8) of the same molecule?
The IC50 was 8.9 µM.

And the bioavailability [5]?
Its bioavailability is 57%.

And the Vd [6]?
Its Vd is 0.11 L/kg.

And the IC50 (Cytochrome P450 2C9)?
Its IC50 is 1.6 µM.

What about the Cmax [7] of the same molecule?
The Cmax was 5000 nM.

And the half-life [8]?
The half-life was 5.3 h.

For O=C(CCc1cnc(-c2ccc(O)cc2Cl)s1)Nc1ccccc1C(=O)O, which clearance [4] is on record?
The clearance was 7.3 mL/min/kg.

What about the IC50 (Cytochrome P450 2C8) of the same molecule?
The IC50 was 1.2 µM.

And the bioavailability [5]?
Its bioavailability is 37%.

And the Vd [6]?
Its Vd is 0.37 L/kg.

What about the IC50 (Cytochrome P450 2C9) of the same molecule?
Its IC50 is 2.8 µM.

And the Cmax [7]?
Its Cmax is 2100 nM.

What about the half-life [8] of the same molecule?
Its half-life is 1.6 h.

For O=C(CCc1ncc(-c2ccc(O)cn2)s1)Nc1ccccc1C(=O)O, which IC50 (Cytochrome P450 2C8) is on record?
The IC50 was 9.3 µM.

And the IC50 (Cytochrome P450 2C9)?
Its IC50 is 4.2 µM.

For O=C(CCc1cnc(-c2ccc(O)cn2)s1)Nc1ccccc1C(=O)O, which clearance [4] is on record?
Its clearance is 8.5 mL/min/kg.

What about the IC50 (Cytochrome P450 2C8) of the same molecule?
Its IC50 is 20.3 µM.

What about the bioavailability [5] of the same molecule?
Its bioavailability is 27%.

What about the Vd [6] of the same molecule?
Its Vd is 0.62 L/kg.

What about the IC50 (Cytochrome P450 2C9) of the same molecule?
The IC50 was 5.7 µM.

What about the Cmax [7] of the same molecule?
The Cmax was 520 nM.

And the half-life [8]?
Its half-life is 2.2 h.

For O=C(CCc1nc(-c2ccc(O)cc2)no1)Nc1ccccc1C(=O)O, which concentration at […] [9] is on record?
Its concentration at […] is 490000 nM.

And the Activity (Mus musculus [10])?
The Activity was “inactive”.

And the IC50 [11]?
Its IC50 is 0.46 µM.

What about the IC50 (Mus musculus [1]) of the same molecule?
The IC50 was 6.9 µM.

What about the ED50 (Mus musculus [1]) of the same molecule?
Its ED50 is 9 mg/kg.

And the clearance [4]?
The clearance was 34 mL/min/kg.

What about the selectivity ratio [12] of the same molecule?
The selectivity ratio was > 70.

What about the EC50 [13] of the same molecule?
Its EC50 is 1.6 µM.

What about the bioavailability [5] of the same molecule?
The bioavailability was 6%.

What about the Vd [6] of the same molecule?
The Vd was 1.66 L/kg.

What about the IC50 (Adipocyte) of the same molecule?
Its IC50 is 0.03 µM.

What about the Cmax [7] of the same molecule?
Its Cmax is 120 nM.

And the half-life [8]?
The half-life was 1.3 h.

With Cc1c(CCC(=O)Nc2ccccc2C(=O)O)cnn1-c1ccc(O)cc1 as the molecule, how does the clearance [4] read?
The clearance was 26 mL/min/kg.

What about the IC50 (Cytochrome P450 2C8) of the same molecule?
The IC50 was 19 µM.

What about the bioavailability [5] of the same molecule?
Its bioavailability is 2.5%.

And the Vd [6]?
Its Vd is 0.88 L/kg.

What about the IC50 (Adipocyte) of the same molecule?
Its IC50 is 0.04 µM.

And the IC50 (Cytochrome P450 2C9)?
Its IC50 is 15 µM.

What about the Cmax [7] of the same molecule?
Its Cmax is 30 nM.

What about the half-life [8] of the same molecule?
Its half-life is 1.1 h.
